Screens from PubChem.
PREPL inhibitor = inhibitors of human prolyl oligopeptidase-like enzyme PREPL; Q4J6C6; recombinant PREPL, fluorescence polarization activity-based probe; inhibition, % at 5.96 µM; 0.68% of 320,000 active; in the data active = inhibition above about 43%;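 also: 0% = enzyme with DMSO and 100% = wells lacking enzyme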
Target sequence (Q4J6C6 whole entry, looked up): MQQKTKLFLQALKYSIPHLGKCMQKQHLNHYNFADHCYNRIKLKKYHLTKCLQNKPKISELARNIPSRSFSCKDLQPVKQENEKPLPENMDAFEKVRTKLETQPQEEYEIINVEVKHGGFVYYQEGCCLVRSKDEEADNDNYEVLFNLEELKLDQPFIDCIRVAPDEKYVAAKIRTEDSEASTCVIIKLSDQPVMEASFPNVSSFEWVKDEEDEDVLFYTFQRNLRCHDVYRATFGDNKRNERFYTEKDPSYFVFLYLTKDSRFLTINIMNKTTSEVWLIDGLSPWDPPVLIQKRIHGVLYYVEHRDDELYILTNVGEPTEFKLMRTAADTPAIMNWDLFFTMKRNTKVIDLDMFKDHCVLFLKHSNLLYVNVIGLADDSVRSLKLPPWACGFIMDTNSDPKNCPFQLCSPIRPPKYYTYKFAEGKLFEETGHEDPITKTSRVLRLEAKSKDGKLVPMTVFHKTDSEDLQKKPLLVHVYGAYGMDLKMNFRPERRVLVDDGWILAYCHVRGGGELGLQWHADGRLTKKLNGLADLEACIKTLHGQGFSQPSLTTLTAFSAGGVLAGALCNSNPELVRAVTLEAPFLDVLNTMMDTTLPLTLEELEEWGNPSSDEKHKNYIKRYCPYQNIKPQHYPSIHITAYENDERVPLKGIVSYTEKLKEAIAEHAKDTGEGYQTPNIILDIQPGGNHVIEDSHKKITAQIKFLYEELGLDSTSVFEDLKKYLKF
CHOP inh = inhibitors of CHOP induction in ER stress response. AID 2732. 3.8% of 220,000 active. CHO-K1 CHOP-promoter luciferase, tunicamycin-induced, 15-18 h. inhibition, % at 10 µM;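 active = compounds that reduced the stress-induced luciferase reporter signal by more than about 70% of percent inhibition, limit read from the data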;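 also: 0% = tunicamycin plus vehicle and 100% = wells without tunicamycin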
Beta cell apopt = blocks beta cell apoptosis; 0.8% of 300,000 active; INS-1E cytokine-induced death, ATP luminescence, 48 h; percent of positive-control rescue, neutral wells zero; AID 435005; protection from apoptosis, % (test concentration not listed);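 active = Every replicate reaches about 75%, or at least half do and their mean reaches it too, limit read from the data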;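 also: 0% = cytokine-treated negative control wells and 100% = positive control rescue; higher means more ATP so stronger rescue from cytokine killing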
GRIN3A LBD mod = modulators (binders) of human NR3A ligand-binding domain | NR3A LBD differential scanning fluorimetry, Tm shift; 0% = protein alone, 100% = glycine-bound protein | Tm shift relative to glycine control, % at 25 µM | 2.5% of 340,000 active;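 active = melting temperature shift of at least 10% of the positive control shift, at one fixed dose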
T cruzi repl = T. cruzi replication inhibition; T. cruzi beta-gal in NIH3T3, luminescence, 90 h; inhibition, % (test concentration not listed); 1.4% of 300,000 active; AID 1885;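 active = mean inhibition across valid replicates above about 55%, limit read from the data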;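 also: signal also drops with host cell toxicity which is not excluded here; 0% = plate median of DMSO wells and 100% = zero luminescence signal; higher percent means less beta-gal luminescence so fewer parasites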
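System: NIH/3T3 fibroblasts plus reporter T. cruzi. Medium: DMEM plus 2% FBS. Probe or stimulus: 5000 reporter trypomastigotes per well. Compound: single 50 nL compound addition per well in DMSO. Incubation: co-culture of at least 90 h after 3 h attachment. Detection: GalScreen β-gal luminescence, detergent lysis, 60 min. Evaluation: parasite load inhibition, %.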
CSC inhib = cancer stem cell inhibition | cancer stem cell-like cells viability, luminescence | inhibition, % at 7.5 µM | 1.1% of 300,000 active; in the data active = inhibition above about 75%; tested in HMLE shEcad cells
* hit, by the source's call; ? = inconclusive; nt = no result given; ! = a repeat was not active. In the library only some 6.7% were active in any assay of this set; here they are far more common.

SMILES	PREPL inhibitor	CHOP inh	Beta cell apopt	GRIN3A LBD mod	T cruzi repl	CSC inhib
COc1ccc(N/C=C(\C=C\C#N)S(=O)(=O)c2ccccc2)cc1	0	nt	-12	0	14	3
CCCCC(=O)NC(c1ccc(N(C)C)cc1)c1ccc2cccnc2c1O (centres undefined)	23	nt	94*	-1	57*	108*
Cc1ccccc1Nc1c(-c2ccccn2)nc2ccccn12	23	69	17	-3	44	37
COc1ccc(C)cc1S(=O)(=O)N1CCCC(C(=O)N2CCN(c3ccccc3F)CC2)C1 (centres undefined)	29	nt	10	-2	20	9
CCOc1ccc(N/C(=N/c2nc(C)cc(C)n2)NC(C)=O)cc1	-5	1	-5	-1	-4	0
Cc1oc(-c2ccccc2F)nc1CS(=O)CC(=O)NC1CCCC1 (centres undefined)	0	nt	5	-1	15	-8
O=C(CSc1nc(-c2ccccc2)cc(C(F)(F)F)n1)NCc1cccs1	-8	82*	-3	-3	-3	-8
Fc1ccccc1N1CCN(C2CCCN(Cc3cccc(C(F)(F)F)c3)C2)CC1 (centres undefined)	-38	nt	nt	1	72*	7
Cc1ccc(NC(=O)c2noc3c2CCc2ccccc2-3)cc1	4	15	2	2	9	4
Cc1ccc(N=c2c([N+](=O)[O-])nn(-c3ccc4c(c3)OCCO4)n2O)cc1F	4	53	-3	-23	?	18
COc1cc(Br)cc(/C=C/c2ccc3cccc(O)c3n2)c1O	35	nt	34	34*	34	92*
On1nnc2c3ccccc3c3ccccc3c21	11	4	1	1	-4	nt
COc1ccc(NC(=O)c2cc3ccccc3cc2OC)cc1	-2	nt	3	3	9	44
Cc1csc(C(=O)O)c1NC(=O)c1cccc([N+](=O)[O-])c1	-6	4	nt	-3	-5	-5
Oc1c(Cl)cc(CN2CCCCC2)c2cccnc12	7	nt	111*	nt	53	87*
S=c1[nH]nc(C2CCCCC2)n1/N=C/c1ccc(Br)s1	8	95*	4	-7	9	5
CN(CC(=O)Nc1ccc(F)c(F)c1F)C(=O)CCCSc1nc2ccccc2[nH]1	-10	nt	0	0	0	-7
COc1ccc(C(NC(C)=O)c2cc(Cl)c3cccnc3c2O)cc1OC (centres undefined)	7	41	95*	-6	57*	2
CC1Cc2ccccc2N1C(=O)COc1ccc2c(c1)OCO2 (centres undefined)	8	-22	2	-1	6	-14
CCN(CC)C1CCCCC1NS(=O)(=O)c1ccc(Cl)cc1 (centres undefined)	-77	-1	1	2	-2	8
CCc1nnc(NC(=O)CSc2nc(-c3ccccc3)cc(-c3ccc(F)cc3)c2C#N)s1	-3	84*	4	-1	2	-7
CSc1ncccc1C(=O)Nc1ncc(C)s1	-8	nt	-6	0	-11	1
CCOP(=O)(OCC)C(NC(=O)Nc1ccc(C)c(Cl)c1)c1ccccc1 (centres undefined)	16	24	9	24*	11	-3
CCOc1ccc(NC(=O)C2CC(=O)N(CC)C(=Nc3ccc4c(c3)OCO4)S2)cc1 (centres undefined)	21	72*	3	-9	14	17
O=C(NNC(=O)c1cc(-c2cccnc2)nc2ccccc12)Nc1ccc(Cl)cc1	-6	25	21	26*	-1	50
SMILES	PREPL inhibitor	CHOP inh	Beta cell apopt	GRIN3A LBD mod	T cruzi repl	CSC inhib
CCN(CC)S(=O)(=O)c1ccc(C(=O)Nc2cccc(C)c2)cc1	2	77*	-2	-36	5	-7
Cc1cc(C)c[n+](C2=C([O-])c3ccccc3C(=O)/C2=N\S(=O)(=O)c2cccs2)c1	1	-45	107*	-1	-18	24
O=C1C(Cl)=C(N2CCCCCC2)C(=O)N1c1ccccc1	-6	51	-2	-1	8	nt
CCCN=CC1=C(O)CC(c2ccccc2)CC1=O (centres undefined)	0	6	-5	391*	-4	-13
Cc1ccc2c(c1)[nH]c1c(N3CCN(Cc4ccccc4)CC3)ncnc12	55*	nt	113*	-13	-21	13
COC(=O)c1ccc2c(c1C(=O)OC)CN(S(=O)(=O)C(C)(C)C)[C@@H]2CCO	nt	nt	nt	4	nt	nt
O=C1OC(c2ccc(Cl)cc2)=N/C1=C\C=C\c1ccco1	-1	-24	-4	3	-2	-15
COc1ccc(S(=O)(=O)N2CCOc3ccccc32)cc1	-3	nt	20	2	-52	50
O=C(Nc1cccc(C(F)(F)F)c1)NC1CCCCC1	27	87*	0	-4	15	12
O=C(Nc1nccs1)c1ccc(COc2ccccc2Br)o1	-46	26	1	-2	-5	196*
COCCn1c(=NC(=O)C2COc3ccccc3O2)sc2cc(S(N)(=O)=O)ccc21 (centres undefined)	14	-2	7	17*	4	-2
CCOc1ccc(NC(=O)Nc2ccc3c(c2)nnn3C)cc1	2	22	-5	16*	2	-4
CC(C)Cc1nnc(NC(=O)CCC(=O)N2CCN(Cc3ccc(Cl)cc3)CC2)s1	-2	nt	0	0	38	-12
COc1ccc([N+](=O)[O-])cc1NC1CCCCC1	-4	5	0	15*	12	16
COC(=O)c1ccc(C2c3c(n[nH]c3C)C(=O)N2c2ccc(C)cc2)cc1 (centres undefined)	-62	12	-2	35*	10	-9
CCC(COC)NC(=O)c1ccc(OC)c(OC2CCN(C(C)=O)CC2)c1 (centres undefined)	-5	nt	-1	-1	-14	-5
CCN(CC)CCN(C(=O)CN1C(=O)c2ccccc2C1=O)c1nc2cc3c(cc2s1)OCO3	10	nt	-1	1	57*	4
CCOC(=O)N1CCN(C2CCCN(C(=O)c3cccc(Cl)c3)C2)CC1 (centres undefined)	1	nt	5	2	0	-12
COc1ccc(-c2cc(=O)oc3c(O)c(O)ccc23)cc1	24	nt	0	29*	-13	63
CCn1c(=O)c2sccc2n2c(CCCC(=O)NCc3cccnc3)nnc12	7	nt	-5	0	-49	-10
CCc1ccc(CCC(=O)Nc2sc(C)c(C)c2C(=O)OC)o1	15	83*	0	-2	21	11
CCOC(=O)N1CC=C2C(C#N)=C(N)C(C#N)(C#N)[C@H](c3ccccc3OCC)[C@H]2C1	4	74*	4	-2	-7	3
